# Experimental data of several laboratories.
# Each line is one published result; the experiments were not run side by side.
# Target: Serine/threonine-protein kinase TBK1 (TBK1, Homo sapiens, UniProt Q9UHD2)
# Effect on: enzyme activity
# Mode: inhibitor
# One construct used (Q9UHD2 1-729): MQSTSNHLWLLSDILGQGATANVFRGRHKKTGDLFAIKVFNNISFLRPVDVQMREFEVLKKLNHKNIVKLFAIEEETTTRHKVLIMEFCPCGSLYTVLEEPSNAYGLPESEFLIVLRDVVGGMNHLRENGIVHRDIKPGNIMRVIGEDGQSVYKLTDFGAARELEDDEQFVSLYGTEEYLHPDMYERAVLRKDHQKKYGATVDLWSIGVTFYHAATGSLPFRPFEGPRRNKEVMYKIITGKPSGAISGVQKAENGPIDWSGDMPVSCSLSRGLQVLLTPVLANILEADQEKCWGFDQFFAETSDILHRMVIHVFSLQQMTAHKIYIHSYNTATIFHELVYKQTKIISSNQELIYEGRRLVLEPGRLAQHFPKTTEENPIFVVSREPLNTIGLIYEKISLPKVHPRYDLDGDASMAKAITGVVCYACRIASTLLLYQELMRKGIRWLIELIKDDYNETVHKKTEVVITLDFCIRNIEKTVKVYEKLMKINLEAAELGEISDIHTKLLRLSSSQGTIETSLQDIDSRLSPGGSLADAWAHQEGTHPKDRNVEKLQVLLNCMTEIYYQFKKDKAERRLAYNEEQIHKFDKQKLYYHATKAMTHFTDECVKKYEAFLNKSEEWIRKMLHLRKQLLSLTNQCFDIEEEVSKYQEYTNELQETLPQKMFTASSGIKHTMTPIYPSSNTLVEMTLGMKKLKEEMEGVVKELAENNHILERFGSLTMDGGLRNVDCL
SMILES,test,conditions,remaining activity [%]
COc1cc(Nc2cnc(C#N)c(O[C@H](C)CN(C)C)n2)ncc1-c1cnn(C)c1,radiometric,1 µM,71
Cn1c(=O)n(-c2ccc(C(C)(C)C#N)cc2)c2c3cc(-c4cnc5ccccc5c4)ccc3ncc21,,10 µM,107
Brc1cnc(Nc2cccc(CN3CCOCC3)c2)nc1NCCc1c[nH]cn1,radiometric,1 µM,21
O=C(Nc1cnn(-c2csc(C(=O)NC3COC3)c2)c1)Nc1ccccc1Cl,,5 µM,102
CC(C)(C)c1nc(-c2cccc(NS(=O)(=O)c3c(F)cccc3F)c2F)c(-c2ccnc(N)n2)s1,radiometric,1 µM,88
Cc1nn(CC(F)(F)F)cc1Nc1nccc(NCc2ccc(S(N)(=O)=O)cc2)n1,radiometric,1 µM,49
Cc1cnc(NC2CCOCC2)nc1-n1cnc(C(=O)NC(CN)c2cc(F)cc(Cl)c2)c1 (stereo not drawn),radiometric,1 µM,61
Nc1nc(NC2CCCCC2)sc1C(=O)c1ccccc1,,10 µM,88
NS(=O)(=O)c1ccc(CNc2nc(Nc3cccc(CN4CCOCC4)c3)ncc2Br)cc1,radiometric,1 µM,4
CCCOc1ccc(OC)c(F)c1C(=O)c1ccc(C(=O)N[C@@H]2CNC[C@H]2NC(=O)c2ccc3[nH]ncc3c2)cc1,,10 µM,82
O=C(Nc1cnn(-c2csc(C(=O)NC3COC3)c2)c1)Nc1c(F)cccc1Cl,,5 µM,98.8
FC(F)c1nc2ccccc2n1-c1nc(N2CCOCC2)nc(N2CCOCC2)n1,,10 µM,102
